In brackets after ≈: the same amount, converted by molar mass. Activity calls are given as the source filed them.

Common to all, as to type: functional
Assay [1] has as its system Syncephalastrum racemosum. Briefly: Antifungal activity against Syncephalastrum racemosum RCMB 052003 at 10 mg/ml after 3 to 4 days by agar well diffusion method. The conditions noted are these: for zone of inhibition at 10000 µg/mL: read-out: DIZ. The procedure, abridged:
(§1)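 Agar well diffusion on Sabouraud dextrose agar (glucose–peptone–agar 40:10:15). Culture grown in Sabouraud broth for 3-4 days to 10^5 CFU mL⁻¹; 0.1 mL spread per plate. Wells sealed at the bottom with 0.8% soft agar, then loaded with 100 µl sample at 10 mg mL⁻¹ in DMSO; DMSO control. Incubated at 30 °C for 3–4 days. Zone caliper-read three times; triplicate tests; mean ± SD.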
For orientation: In agar diffusion tests the substance spreads into inoculated agar from a disc or well.

Assay [2] concerns Bacillus subtilis. The assay is described as follows: Antibacterial activity against Bacillus subtilis RCMB 000107 at 10 mg/ml after 24 hrs by agar well diffusion method. The conditions noted are these: for zone of inhibition at 10000 µg/mL: RCMB 000107, 24 h, read-out: DIZ. The method in brief:
(§2)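 Agar well diffusion on nutrient agar (tryptone 1%, yeast extract 0.5%, NaCl 0.5%, agar 1%, pH 7.0). Plates spread with centrifuged pellets from a 24 h culture (about 10^4-10^6 CFU/ml). 100 µl of sample at 10 mg/mL in DMSO per 6 mm well, DMSO control. Incubated at 37 °C for 24 h. Inhibition zone diameter (mm) caliper-read three times; test run three times; mean ± SD.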

Assay [3] relates to Escherichia coli. Briefly: Antibacterial activity against Escherichia coli RCMB 000103 at 10 mg/ml after 24 hrs by agar well diffusion method. The conditions noted are these: for zone of inhibition at 10000 µg/mL: RCMB 000103, 24 h, read-out: DIZ. The method in brief: as §2
Assay [4] concerns Geotrichum candidum. The assay is described as follows: Antifungal activity against Geotrichum candidum RCMB 052006 at 10 mg/ml after 3 to 4 days by agar well diffusion method. The settings on record: for zone of inhibition at 10000 µg/mL: read-out: DIZ. The method in brief:
as §1

Assay [5] deals with Aspergillus fumigatus. Briefly: Antifungal activity against Aspergillus fumigatus RCMB 002003 at 10 mg/ml after 3 to 4 days by agar well diffusion method. The settings on record: for zone of inhibition at 10000 µg/mL: read-out: DIZ. The procedure, abridged: as §1
In assay [6] the test system is Candida albicans. Briefly: Antifungal activity against Candida albicans RCMB 052002 at 10 mg/ml after 3 to 4 days by agar well diffusion method. The conditions noted are these: for zone of inhibition at 10000 µg/mL: read-out: DIZ. The procedure, abridged: as §1
Assay [7] has as its system Staphylococcus aureus. The assay is described as follows: Antibacterial activity against Staphylococcus aureus RCMB 000106 at 10 mg/ml after 24 hrs by agar well diffusion method. The settings on record: for zone of inhibition at 10000 µg/mL: RCMB 000106, 24 h, read-out: DIZ. The procedure, abridged:
as §2

Assay [8] has as its system Pseudomonas aeruginosa. The assay is described as follows: Antibacterial activity against Pseudomonas aeruginosa RCMB 000102 at 10 mg/ml after 24 hrs by agar well diffusion method. The conditions noted are these: for zone of inhibition at 10000 µg/mL: RCMB 000102, 24 h, read-out: DIZ. The method in brief:
as §2

Assay [9] has as its system Candida albicans. The assay is described as follows: Antifungal activity against Candida albicans RCMB 052002 after 3 to 4 days by two fold serial dilution method. The procedure, abridged:
(§3)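 MIC by agar plate method. Two-fold serial dilutions in Sabouraud dextrose broth, autoclaved at 121 °C for 25 min; DMSO control. Loop of culture diluted to 10⁵–10⁶ CFU mL⁻¹. Incubated at 30 °C for 3–4 days, then colonies counted. MIC taken as the lowest concentration fully inhibiting growth relative to control, ignoring a single colony or faint haze.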

Assay [10] deals with Bacillus subtilis. The assay is described as follows: Antibacterial activity against Bacillus subtilis RCMB 000107 after 24 hrs by two fold serial dilution method. The conditions noted are these: RCMB 000107, 24 h. The procedure, abridged: (§4)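 MIC by agar plate method. Two-fold serial dilutions in nutrient broth (beef extract 5 g, peptone 10 g per litre, pH 7.0), autoclaved at 121 °C for 25 min; DMSO control. Loop inoculum diluted to 10⁵–10⁶ CFU mL⁻¹. Incubated at 37 °C for 24 h, then colonies counted. MIC taken as the lowest concentration giving complete inhibition, ignoring a single colony or faint haze.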

Assay [11] deals with Geotrichum candidum. Briefly: Antifungal activity against Geotrichum candidum RCMB 052006 after 3 to 4 days by two fold serial dilution method. The procedure, abridged:
as §3

Assay [12] deals with Syncephalastrum racemosum. The assay is described as follows: Antifungal activity against Syncephalastrum racemosum RCMB 052003 after 3 to 4 days by two fold serial dilution method. The procedure, abridged: as §3
Assay [13] deals with Staphylococcus aureus. Briefly: Antibacterial activity against Staphylococcus aureus RCMB 000106 after 24 hrs by two fold serial dilution method. The settings on record: RCMB 000106, 24 h. The procedure, abridged: as §4
In assay [14] the test system is Escherichia coli. The assay is described as follows: Antibacterial activity against Escherichia coli RCMB 000103 after 24 hrs by two fold serial dilution method. The conditions noted are these: RCMB 000103, 24 h. The procedure, abridged: as §4
For assay [15], the system named is Pseudomonas aeruginosa. The assay is described as follows: Antibacterial activity against Pseudomonas aeruginosa RCMB 000102 after 24 hrs by two fold serial dilution method. The settings on record: RCMB 000102, 24 h. The method in brief: as §4
For assay [16], the system named is Aspergillus fumigatus. The assay is described as follows: Antifungal activity against Aspergillus fumigatus RCMB 002003 after 3 to 4 days by two fold serial dilution method. The method in brief:
as §3

The test system of assay [17] is Syncephalastrum racemosum. Briefly: Antifungal activity against Syncephalastrum racemosum RCMB 052003 at 30 mg/ml after 3 to 4 days by agar well diffusion method. The conditions noted are these: read-out: DIZ.

Regarding `Cc1c(Nc2csc3ncn(N)c(=N)c23)c(=O)n(-c2ccccc2)n1C`, the “diameter of the inhibition zone (DIZ)” value (in [1]; in the assay on Bacillus subtilis [2]; in the assay on Escherichia coli [3]; in the assay with Geotrichum candidum [4]; in the assay with Aspergillus fumigatus [5]; in the assay on Candida albicans [6]) was “inactive” in each case. Further, the “diameter of the inhibition zone (DIZ)” value in the assay on Staphylococcus aureus [7] and in the assay with Pseudomonas aeruginosa [8] was “inactive” each time.

With `CC(=O)Nc1c(C)n(C)n(-c2ccccc2)c1=O`, the “diameter of the inhibition zone (DIZ)” value (in assay [1]; with Pseudomonas aeruginosa [8]) was “inactive” in each case. Also, the zone of inhibition at 10000 µg/mL in the assay on Bacillus subtilis [2] was determined as 13.2 mm; with Escherichia coli [3], 11.4 mm; in the assay on Geotrichum candidum [4], 13.4 mm; with Aspergillus fumigatus [5], 14.3 mm; in the assay with Candida albicans [6], 12.2 mm; in the assay on Staphylococcus aureus [7], 15.9 mm.

With `Cc1c(Nc2csc(N)c2C(N)=O)c(=O)n(-c2ccccc2)n1C`, the “diameter of the inhibition zone (DIZ)” value (in assay [1]; in the assay with Bacillus subtilis [2]; in the assay with Escherichia coli [3]; in the assay with Geotrichum candidum [4]; in the assay on Aspergillus fumigatus [5]; in the assay on Candida albicans [6]) was “inactive” throughout. The “diameter of the inhibition zone (DIZ)” value with Staphylococcus aureus [7] and in the assay on Pseudomonas aeruginosa [8] was “inactive” in each case.

As for `Cc1c(Nc2csc3c2C(=O)N[S+]([O-])N3)c(=O)n(-c2ccccc2)n1C` (stereo not given), the zone of inhibition at 10000 µg/mL turned out to be 10.6 mm in assay [1]; 19.2 mm with Bacillus subtilis [2]; 14.4 mm with Geotrichum candidum [4]; 15.1 mm with Aspergillus fumigatus [5]; 13.4 mm with Candida albicans [6]; 18.3 mm with Staphylococcus aureus [7]. For the same molecule, the “diameter of the inhibition zone (DIZ)” value with Escherichia coli [3] and in the assay on Pseudomonas aeruginosa [8] was “inactive” in each case.

Usually MIC stands for the smallest concentration in the dilution series that meets the test's criterion for growth inhibition. As for `Cc1c(Nc2csc(NC(=O)CCl)c2C#N)c(=O)n(-c2ccccc2)n1C`, the zone of inhibition at 10000 µg/mL stood at 11.2 mm in [1]; 24.1 mm in the assay with Bacillus subtilis [2]; 16.2 mm in the assay with Escherichia coli [3]; 18.3 mm with Geotrichum candidum [4]; 20.1 mm with Aspergillus fumigatus [5]; 15.4 mm in the assay on Candida albicans [6]. In addition, the zone of inhibition at 10000 µg/mL in the assay on Staphylococcus aureus [7] amounted to 19.4 mm; in the assay with Pseudomonas aeruginosa [8], 18.9 mm. Moreover, the MIC with Candida albicans [9] is 156 µg/mL (≈ 388 µM); in the assay with Bacillus subtilis [10], 19 µg/mL (≈ 47.3 µM); against Geotrichum candidum [11] it was 78 µg/mL (≈ 194 µM); in [12] it was 313 µg/mL (≈ 779 µM); in the assay on Staphylococcus aureus [13], 39 µg/mL (≈ 97 µM); against Escherichia coli [14], 78 µg/mL (≈ 194 µM). Further, the MIC in the assay on Pseudomonas aeruginosa [15] and against Aspergillus fumigatus [16] was 39 µg/mL (≈ 97 µM) in each case.

For `CCC(C)n1ncn(-c2ccc(N3CCN(c4ccc(OCC5COC(Cn6cncn6)(c6ccc(Cl)cc6Cl)O5)cc4)CC3)cc2)c1=O` (stereo not given) [ITRACONAZOLE], the zone of inhibition at 30000 µg/mL in assay [17] stood at 22 mm.

Consider `CCO/C=N\c1scc(Nc2c(C)n(C)n(-c3ccccc3)c2=O)c1C#N`, for which the zone of inhibition at 10000 µg/mL in assay [1] turned out to be 8.5 mm; in the assay with Bacillus subtilis [2], 19.2 mm; in the assay with Escherichia coli [3], 13.8 mm; with Geotrichum candidum [4] it was 17.4 mm; in the assay with Aspergillus fumigatus [5], 19.2 mm; in the assay with Candida albicans [6], 14.2 mm. For the same molecule, the zone of inhibition at 10000 µg/mL with Staphylococcus aureus [7] is 18.4 mm; with Pseudomonas aeruginosa [8], 16.2 mm. Further, the MIC against Candida albicans [9] was found to be 156 µg/mL (≈ 409 µM); against Bacillus subtilis [10] it was 39 µg/mL (≈ 102 µM); in the assay on Geotrichum candidum [11], 78 µg/mL (≈ 204 µM); in [12], 625 µg/mL (≈ 1640 µM); with Staphylococcus aureus [13] it was 78 µg/mL (≈ 204 µM); in the assay with Escherichia coli [14], 156 µg/mL (≈ 409 µM). The minimum inhibitory concentration (MIC) in the assay on Pseudomonas aeruginosa [15] and in the assay on Aspergillus fumigatus [16] was 78 µg/mL (≈ 204 µM) throughout.

The record behind these values is ChEMBL document CHEMBL1828577, “Design and synthesis of some new thiophene, thienopyrimidine and thienothiadiazine derivatives of antipyrine as potential antimicrobial agents” (2011).
